Experimental data reported in ChEMBL document CHEMBL4145607, “Tamarixetin Exhibits Anti-inflammatory Activity and Prevents Bacterial Sepsis by Increasing IL-10 Production” (J Nat Prod, 2018).
Activity calls are given as the source filed them.

Key:
BMDC = test: Inhibition of LPS-induced immune response in C57BL/6 mouse BMDC assessed as increase in IL10 secretion at 25 uM pretreated for 30 mins followed by LPS-challenge measured after 6 hrs by ELISA; assay type: functional, cell-based
Outline: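 Bone marrow from 6-week-old female C57BL/6 mice, RBC-lysed, cultured in RPMI-1640/10% FBS with 10 ng·mL−1 rmGM-CSF, 37 °C, 5% CO2; medium refreshed days 3 and 5. DCs pretreated 30 min with compound, then LPS 50 ng·mL−1 for 6 h; supernatant IL-10 by sandwich ELISA; means ± SEM.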

Mus musculus [1] = test: Antiseptic activity in Balb/c mouse model of Escherichia coli K1 infection-induced sepsis assessed as increase in survival rate at 1 mg/kg, ip pretreated for 1 hr followed by Escherichia coli K1 infection measured over 72 hrs relative to control; assay type: functional
Outline: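 BALB/c mice dosed i.p. 1 h before i.p. E. coli K1 strain RS218 (O18:K1:H7) challenge, 1 × 10^7 CFU per mouse, diluted in LB broth; n = 10; survival monitored over 72 h.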

Mus musculus [2] = test: Antiseptic activity in Balb/c mouse model of Escherichia coli K1 infection-induced sepsis assessed as reduction in bacterial count in lungs at 50 mg/kg, ip pretreated for 1 hr followed by Escherichia coli K1 infection measured after 12 hrs; assay type: functional, organism-based
Outline: (§1)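 BALB/c mice dosed i.p. 1 h before i.p. E. coli K1 (1 × 10^6 CFU per mouse); killed at 12 h. Lungs and kidneys removed aseptically into 1 mL sterile PBS, homogenised on ice, diluted 1:1000 in PBS, 10 μL plated on LB agar, 24 h at 37 °C, colonies counted.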

Mus musculus [3] = test: Antiseptic activity in Balb/c mouse model of Escherichia coli K1 infection-induced sepsis assessed as reduction in bacterial count in kidneys at 50 mg/kg, ip pretreated for 1 hr followed by Escherichia coli K1 infection measured after 12 hrs; assay type: functional, organism-based; outline: as §1
Mus musculus [4] = test: Antiseptic activity in Balb/c mouse model of Escherichia coli K1 infection-induced sepsis assessed as reduction in serum endotoxin level at 50 mg/kg, ip pretreated for 1 hr followed by Escherichia coli K1 infection measured after 12 hrs by chromogenic assay; assay type: functional, organism-based
Outline: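 BALB/c mice dosed i.p. 1 h before i.p. E. coli K1 (1 × 10^6 CFU per mouse), sera taken at 12 h. Serum diluted 10-fold in endotoxin-free PBS, LAL chromogenic end-point assay; background subtracted, quantified against E. coli endotoxin standard, reported as EU·mL−1.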

O=c1c(O)c(-c2ccc(O)c(O)c2)oc2cc(O)cc(O)c12
inactive: inhibition (BMDC) | Activity (Mus musculus [1]) | Activity (Mus musculus [2]) | Activity (Mus musculus [3]) | Activity (Mus musculus [4])
